Legend:
[1] = target: Peptidyl-prolyl cis-trans isomerase A (Homo sapiens, UniProt P62937); assay: Binding affinity to human cyclophilin A by surface plasmon resonance method
[2] = test system: Hepatitis C virus; assay: Antiviral activity against HCV subtype 1b in human Huh7.5 cells expressing subgenomic HCV replicons and coexpressing luciferase reporter gene; type: functional, cell-based, Hepacivirus hominis; details: genotype 1b, Huh-7
Summary of the method: (§1)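 Stable Huh7.5 lines carrying genotype 1a or 1b subgenomic replicons with luciferase reporter, made by RNA electroporation and G418 selection. Assay run in phenol red-free DMEM without G418, sixteen half-log compound dilutions, in triplicate. Luciferase signal read after 72 h relative to DMSO controls, giving EC50.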

[3] = target: T1, Solute carrier organic anion transporter family member 1B1 (Homo sapiens, UniProt Q9Y6L6); assay: Inhibition of OATP1B1 (unknown origin) expressed in CHO cells using 8-fluorescein-cAMP substrate by fluorescent photometry; type: ADME, cell-based
T1 sequence (Q9Y6L6 whole entry): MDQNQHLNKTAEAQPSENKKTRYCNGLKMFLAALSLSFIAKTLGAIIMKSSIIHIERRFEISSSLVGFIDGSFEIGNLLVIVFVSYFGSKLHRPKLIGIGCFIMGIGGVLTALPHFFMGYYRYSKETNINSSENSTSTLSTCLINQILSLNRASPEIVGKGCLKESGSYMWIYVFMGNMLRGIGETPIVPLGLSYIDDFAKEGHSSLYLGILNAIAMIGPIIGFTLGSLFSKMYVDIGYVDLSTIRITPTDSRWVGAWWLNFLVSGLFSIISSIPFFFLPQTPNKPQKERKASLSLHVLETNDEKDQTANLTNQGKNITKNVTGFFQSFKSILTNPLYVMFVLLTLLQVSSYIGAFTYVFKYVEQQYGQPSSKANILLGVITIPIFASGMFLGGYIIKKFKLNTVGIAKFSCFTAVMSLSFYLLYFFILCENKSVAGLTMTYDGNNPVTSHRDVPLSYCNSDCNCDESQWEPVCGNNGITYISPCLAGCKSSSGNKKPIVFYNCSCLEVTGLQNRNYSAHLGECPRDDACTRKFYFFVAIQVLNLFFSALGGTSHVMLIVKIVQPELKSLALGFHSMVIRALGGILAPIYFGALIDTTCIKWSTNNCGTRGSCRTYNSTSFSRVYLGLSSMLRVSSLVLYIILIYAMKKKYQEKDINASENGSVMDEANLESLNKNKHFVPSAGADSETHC
Summary of the method: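 CHO-OATP1B1 cells and vector control cells cultured 2 days, then washed and equilibrated 15 min in HBSS + 10 mM HEPES. Exposed 10 min to 2.5 μM 8-fluorescein-cAMP with inhibitor at 0−30 μM (up to 1% DMSO). Cells washed and lysed, uptake measured by fluorescence, and IC50 taken from the concentration-response curve.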

[4] = target: Cytochrome P450 3A4 (Homo sapiens, UniProt P08684); assay: Time dependent inhibition of CYP3A4 (unknown origin); type: ADME; details: TDE = time-dependent effect
[5] = target: Peptidyl-prolyl cis-trans isomerase B (Homo sapiens, UniProt P23284); assay: Binding affinity to human cyclophilin B by surface plasmon resonance method
Summary of the method: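 Biotinylated cyclophilin proteins examined by single-cycle kinetics SPR. Running buffer 10 mM HEPES pH 7.4, 150 mM NaCl, 0.05% P20, 3% DMSO, with inhibitor. Each concentration injected for 1 min at 50 μL/min, then 10 min dissociation. kon, koff and KD obtained from a 1:1 binding fit.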

[6] = target: Peptidyl-prolyl cis-trans isomerase F, mitochondrial (Homo sapiens, UniProt P30405); assay: Binding affinity to human cyclophilin F by surface plasmon resonance method
Summary of the method: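 Surface plasmon resonance with biotinylated cyclophilin protein, single-cycle kinetics. Running buffer 10 mM HEPES pH 7.4, 150 mM NaCl, 0.05% P20, 3% DMSO, with inhibitor present. Compound injected at several concentrations, 1 min contact each at 50 μL/min, then 10 min final dissociation. kon, koff and KD obtained from a 1:1 binding model fit.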

[7] = test system: Hepatitis C virus; assay: Antiviral activity against HCV subtype 1a in human Huh7.5 cells expressing subgenomic HCV replicons and coexpressing luciferase reporter gene; type: functional, cell-based, Hepacivirus hominis; details: Huh-7; summary of the method: as §1
[8] = test system: Hepatitis C virus; assay: Antiviral activity against HCV subtype 1b in human Huh7.5 cells expressing subgenomic HCV replicons and coexpressing luciferase reporter gene in presence of 40% human serum; type: functional, cell-based, Hepacivirus hominis; details: genotype 1b, Huh-7
Summary of the method: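 Genotype 1b luciferase replicon in Huh7.5 cells with 40% human serum added to the assay medium, in phenol red-free DMEM without G418. Sixteen half-log dilutions in triplicate. Luciferase read after 72 h relative to DMSO-treated cells, giving EC50.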

[9] = test system: PBMC; assay: Cytotoxicity against PHA-stimulated human PBMC by 5-bromo-2'-deoxyuridine incorporation assay; type: cell-based
Summary of the method: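 Fresh PBMCs from two human donors in X-VIVO 15 medium, stimulated with PHA. Seven concentrations taken from a half-log series. Incubated 60 h at 37 °C, 5% CO2, with BrdU added for the final 12 h. Incorporation read by anti-BrdU ELISA at 450 nm. Percent inhibition against PHA-stimulated untreated cells after background subtraction, four-parameter fit giving IC50.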

[10] = Cytotoxicity against human MT4 cells by CDCF probe based assay; type: cell-based

Chain of Peptidyl-prolyl cis-trans isomerase A (P62937 whole entry): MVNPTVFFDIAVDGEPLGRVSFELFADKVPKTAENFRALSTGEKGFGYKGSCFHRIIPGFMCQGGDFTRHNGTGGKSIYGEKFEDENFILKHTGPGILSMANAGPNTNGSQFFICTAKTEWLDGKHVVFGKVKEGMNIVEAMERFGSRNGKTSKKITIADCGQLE
Chain of Peptidyl-prolyl cis-trans isomerase B (P23284 whole entry): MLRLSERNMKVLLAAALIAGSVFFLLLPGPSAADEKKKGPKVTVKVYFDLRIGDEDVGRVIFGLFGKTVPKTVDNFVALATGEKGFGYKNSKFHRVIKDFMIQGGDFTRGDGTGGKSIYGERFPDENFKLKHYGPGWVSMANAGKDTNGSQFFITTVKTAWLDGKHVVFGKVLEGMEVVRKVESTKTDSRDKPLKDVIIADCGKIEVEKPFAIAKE
Chain of Peptidyl-prolyl cis-trans isomerase F, mitochondrial (P30405 whole entry): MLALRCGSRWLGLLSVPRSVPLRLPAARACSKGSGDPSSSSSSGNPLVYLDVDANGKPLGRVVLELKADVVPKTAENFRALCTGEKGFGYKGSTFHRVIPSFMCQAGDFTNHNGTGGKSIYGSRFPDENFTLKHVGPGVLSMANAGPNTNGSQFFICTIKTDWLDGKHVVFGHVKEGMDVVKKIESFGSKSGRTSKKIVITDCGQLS
Chain of Cytochrome P450 3A4 (P08684 whole entry): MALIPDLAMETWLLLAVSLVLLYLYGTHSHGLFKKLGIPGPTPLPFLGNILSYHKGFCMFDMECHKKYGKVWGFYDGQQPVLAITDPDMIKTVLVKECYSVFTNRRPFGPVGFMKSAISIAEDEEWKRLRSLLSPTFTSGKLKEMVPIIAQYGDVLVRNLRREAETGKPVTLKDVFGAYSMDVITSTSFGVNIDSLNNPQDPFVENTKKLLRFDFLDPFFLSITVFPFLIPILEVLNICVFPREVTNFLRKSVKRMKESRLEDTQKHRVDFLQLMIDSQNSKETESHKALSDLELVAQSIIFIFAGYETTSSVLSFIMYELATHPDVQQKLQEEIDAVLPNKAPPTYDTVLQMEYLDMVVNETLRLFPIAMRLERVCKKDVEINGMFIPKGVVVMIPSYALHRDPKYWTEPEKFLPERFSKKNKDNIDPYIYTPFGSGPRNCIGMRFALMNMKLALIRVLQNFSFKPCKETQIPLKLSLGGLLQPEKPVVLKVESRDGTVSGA

Row | SMILES | Kd [1] [nM] | EC50 [2] [nM] | IC50 [3] [nM] | inhibition (INH) [4] | Kd [5] [nM] | Kd [6] [nM] | EC50 [7] [nM] | EC50 [8] [nM] | IC50 [9] [nM] | CC50 [10] [nM]
1 | C/C=C/C[C@@H](C)[C@@H](O)[C@H]1C(=O)N[C@@H](CC)C(=O)N(C)[C@H](C)C(=O)N(C)[C@@H]([C@H](C)CC#N)C(=O)N[C@@H](C(C)C)C(=O)N(C)[C@@H](CC(C)C)C(=O)N[C@@H](C)C(=O)N[C@H](C)C(=O)N(C)[C@@H](CC(C)C)C(=O)N(C)[C@@H](CC(C)C)C(=O)N(C)[C@@H](C(C)C)C(=O)N1C | 1.3 | 28 | 1000 | – | – | – | – | – | – | –
2 | C/C=C/C[C@@H](C)[C@@H](O)[C@H]1C(=O)N[C@@H](CC)C(=O)N(C)[C@H](C)C(=O)N(C)[C@@H]([C@H](C)COC)C(=O)N[C@@H](C(C)C)C(=O)N(C)[C@@H](CC(C)C)C(=O)N[C@@H](C)C(=O)N[C@H](C)C(=O)N(C)[C@@H](CC(C)C)C(=O)N(C)[C@@H](CC(C)C)C(=O)N(C)[C@@H](C(C)C)C(=O)N1C | 1.7 | 36 | 2800 | – | – | – | – | – | – | –
3 | C/C=C/C[C@@H](C)[C@@H](O)[C@H]1C(=O)N[C@@H](CC)C(=O)N(C)[C@H](C)C(=O)N(C)[C@@H]([C@H](C)CN2CCOCC2)C(=O)N[C@@H](C(C)C)C(=O)N(C)[C@@H](CC(C)C)C(=O)N[C@@H](C)C(=O)N[C@H](C)C(=O)N(C)[C@@H](CC(C)C)C(=O)N(C)[C@@H](CC(C)C)C(=O)N(C)[C@@H](C(C)C)C(=O)N1C | 3.1 | 33 | 4300 | – | – | – | – | – | – | –
4 | C/C=C/C[C@@H](C)[C@@H](O)[C@H]1C(=O)N[C@@H](CC)C(=O)N(C)[C@H](C)C(=O)N(C)[C@@H]([C@H](C)CN2CCCOCC2)C(=O)N[C@@H](C(C)C)C(=O)N(C)[C@@H](CC(C)C)C(=O)N[C@@H](C)C(=O)N[C@H](C)C(=O)N(C)[C@@H](CC(C)C)C(=O)N(C)[C@@H](CC(C)C)C(=O)N(C)[C@@H](C(C)C)C(=O)N1C | 1.9 | 37 | 1800 | – | – | – | – | – | – | –
5 | C/C=C/C[C@@H](C)[C@@H](O)[C@H]1C(=O)N[C@@H](CC)C(=O)N(C)[C@H](C)C(=O)N(C)[C@@H]([C@H](C)CN2CCC(F)(F)C2)C(=O)N[C@@H](C(C)C)C(=O)N(C)[C@@H](CC(C)C)C(=O)N[C@@H](C)C(=O)N[C@H](C)C(=O)N(C)[C@@H](CC(C)C)C(=O)N(C)[C@@H](CC(C)C)C(=O)N(C)[C@@H](C(C)C)C(=O)N1C | 4 | 44 | – | – | – | – | – | – | – | –
6 | C/C=C/C[C@@H](C)[C@@H](O)[C@H]1C(=O)N[C@@H](CC)C(=O)N(C)[C@H](C)C(=O)N(C)[C@@H]([C@H](C)CN2CC3CCC(C2)O3)C(=O)N[C@@H](C(C)C)C(=O)N(C)[C@@H](CC(C)C)C(=O)N[C@@H](C)C(=O)N[C@H](C)C(=O)N(C)[C@@H](CC(C)C)C(=O)N(C)[C@@H](CC(C)C)C(=O)N(C)[C@@H](C(C)C)C(=O)N1C | 2.5 | 42 | 1800 | – | – | – | – | – | – | –
7 | C/C=C/C[C@@H](C)[C@@H](O)[C@H]1C(=O)N[C@@H](CC)C(=O)N(C)[C@H](C)C(=O)N(C)[C@@H]([C@H](C)CN2CCC(C#N)CC2)C(=O)N[C@@H](C(C)C)C(=O)N(C)[C@@H](CC(C)C)C(=O)N[C@@H](C)C(=O)N[C@H](C)C(=O)N(C)[C@@H](CC(C)C)C(=O)N(C)[C@@H](CC(C)C)C(=O)N(C)[C@@H](C(C)C)C(=O)N1C | 1.4 | 29 | – | – | – | – | – | – | – | –
8 | C/C=C/C[C@@H](C)[C@@H](O)[C@H]1C(=O)N[C@@H](CC)C(=O)N(C)[C@H](C)C(=O)N(C)[C@@H]([C@H](C)CN(C)CCOC)C(=O)N[C@@H](C(C)C)C(=O)N(C)[C@@H](CC(C)C)C(=O)N[C@@H](C)C(=O)N[C@H](C)C(=O)N(C)[C@@H](CC(C)C)C(=O)N(C)[C@@H](CC(C)C)C(=O)N(C)[C@@H](C(C)C)C(=O)N1C | 1.8 | 42 | 2000 | – | – | – | – | – | – | –
9 | C/C=C/C[C@@H](C)[C@@H](O)[C@H]1C(=O)N[C@@H](CC)C(=O)N(C)[C@H](C)C(=O)N(C)[C@@H]([C@H](C)CCN2CCOCC2)C(=O)N[C@@H](C(C)C)C(=O)N(C)[C@@H](CC(C)C)C(=O)N[C@@H](C)C(=O)N[C@H](C)C(=O)N(C)[C@@H](CC(C)C)C(=O)N(C)[C@@H](CC(C)C)C(=O)N(C)[C@@H](C(C)C)C(=O)N1C | 1.1 | 29 | – | tde | – | – | – | – | – | –
10 | C/C=C/C[C@@H](C)[C@@H](O)[C@H]1C(=O)N[C@@H](CC)C(=O)N(C)[C@H](C)C(=O)N(C)[C@@H]([C@H](C)COCCN2CCOCC2)C(=O)N[C@@H](C(C)C)C(=O)N(C)[C@@H](CC(C)C)C(=O)N[C@@H](C)C(=O)N[C@H](C)C(=O)N(C)[C@@H](CC(C)C)C(=O)N(C)[C@@H](CC(C)C)C(=O)N(C)[C@@H](C(C)C)C(=O)N1C | 1.1 | 36 | 6400 | – | – | – | – | – | – | –
11 | C/C=C/C[C@@H](C)[C@@H](O)[C@H]1C(=O)N[C@@H](CC)C(=O)N(C)C(SCCN(C)C)C(=O)N(C)[C@@H](CC(C)(C)O)C(=O)N[C@@H](C(C)C)C(=O)N(C)[C@@H](CC(C)C)C(=O)N[C@@H](C)C(=O)N[C@H](C)C(=O)N(C)[C@@H](CC(C)C)C(=O)N(C)[C@@H](CC(C)C)C(=O)N(C)[C@@H](C(C)C)C(=O)N1C (single isomer, unassigned) [SCY 635] | – | 221 | – | – | 2.9 | 3.1 | 263 | 192 | 4700 | –
12 | C/C=C/C[C@@H](C)[C@@H](O)[C@H]1C(=O)N[C@@H](CC)C(=O)N(C)CC(=O)N(C)[C@@H]([C@@H](C)CC)C(=O)N[C@@H](C(C)C)C(=O)N(C)[C@@H](CC(C)C)C(=O)N[C@@H](C)C(=O)N[C@H](C)C(=O)N(C)[C@@H](CC(C)C)C(=O)N(C)[C@@H](CC(C)C)C(=O)N(C)[C@@H](C(C)C)C(=O)N1C [NIM811] | 7.5 | 97 | – | – | 7.4 | 4.2 | 217 | 210 | 2400 | 13000

Reference: ChEMBL document CHEMBL3351593, “Potent nonimmunosuppressive cyclophilin inhibitors with improved pharmaceutical properties and decreased transporter inhibition” (J Med Chem, 2014)
